# Measurements taken from ChEMBL document CHEMBL4038269, “Design, synthesis and evaluation of novel feruloyl-donepezil hybrids as potential multitarget drugs for the treatment of Alzheimer's disease” (Eur J Med Chem, 2017).
# Activity calls are given as the source filed them.
# Columns and labels:
# [1] = Antioxidant activity assessed as DPPH radical scavenging activity measured after 30 mins; format: functional
# Summary of the method: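 DPPH scavenging: compound at 12.5, 25, 50 and 100 µM in ethanol (4 mL) mixed with 1 mL of 0.5 mM DPPH in ethanol. Shaken 30 min at room temperature, absorbance read at 517 nm. % inhibition = (A control − A sample)/A control × 100. Run in triplicate; EC50 obtained by linear regression of mean values.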
# Acetylcholinesterase = Acetylcholinesterase (Electrophorus electricus, UniProt O42275); assay: Inhibition of Electrophorus electricus AChE using acetylthiocholine iodide as substrate pretreated for 10 mins followed by substrate addition measured at 12 secs interval for 5 mins by Ellman's method
# Mus musculus [2] = assay: In vivo inhibition of COX-2 activity in carrageenan-induced Swiss mouse serum at 100 umol/kg, po pretreated for 1 hr followed by carrageenan challenge after 3 hrs by ELISA relative to control; format: functional
# Summary of the method: (§1)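 Male Swiss mice given oral drug (100 µmol/kg) or vehicle 1 h before intraplantar carrageenan (legend: 400 µg/paw). At 3 h, animals anaesthetised with chloral hydrate and cardiac blood taken. Serum separated (1500 rpm, 20 min) and frozen at -70 °C. COX-1, COX-2 and 5-LOX measured by specific sandwich ELISA at 450 nm. Expressed as % enzymatic activity, mean ± SEM, n=8.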
# Mus musculus [3] = assay: Antinociceptive activity in carrageenan-induced Swiss mouse model of mechanical hyperalgesia at 100 umol/kg, po pretreated for 1 hr followed by carrageenan challenge measured at 3 hrs post dose by Von Frey filament assay; format: functional, organism-based
# Summary of the method: (§2)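 Male Swiss mice (n=8) dosed orally with 100 µmol/kg or vehicle 1 h before intraplantar carrageenan (100 µg/paw). Mechanical threshold measured by up-and-down Von Frey method after 60 min acclimation on a wire screen. Started at 0.4 g filament, ≥6 trials at 10 s intervals, about 4 s per application. Reported as mean threshold in grams ± SEM.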
# Mus musculus [4] = assay: In vivo inhibition of COX-1 activity in carrageenan-induced Swiss mouse serum at 100 umol/kg, po pretreated for 1 hr followed by carrageenan challenge after 3 hrs by ELISA relative to control; format: functional; summary of the method: as §1
# Mus musculus [5] = assay: Anti-inflammatory activity in Swiss mouse assessed as reduction in carrageenan-induced paw edema at 100 umol/kg, po pretreated for 1 hr followed by carrageenan challenge after 3 hrs by plethysmometer; format: functional, organism-based
# Summary of the method: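 Adult male Swiss mice (22-28 g), fasted overnight, given vehicle (DMSO 2% in sterile saline) or 100 µmol/kg orally 1 h before intraplantar carrageenan. Methods give 400 µg/20 µl and n=10 per group; figure legend gives 100 µg/paw and n=8. Right hind paw volume read by plethysmometer at 1, 3 and 5 h. Reported as change in µL from basal volume, mean ± SEM.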
# Mus musculus [6] = assay: Antiinflammatory activity in formalin-induced nociception Swiss mouse model assessed as reduction in time spent licking formalin injected hind paw during neurogenic phase at 100 umol/kg, po pretreated for 1 hr followed by formalin challenge measured up to 5 mins; format: functional, organism-based
# Summary of the method: (§3)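 Male Swiss mice (22-28 g), n=8 per group, given oral vehicle (saline + DMSO 2%) or 100 µmol/kg 1 h before formalin (5% in 0.9% saline, 20 µl) into the right hind paw sub-plantar region. Morphine 39 µmol/kg i.p. was given 30 min before. Paw-licking time recorded at 0–5 min (neurogenic phase) and 20–30 min (inflammatory phase).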
# Mus musculus [7] = assay: Antiinflammatory activity in formalin-induced nociception Swiss mouse model assessed as reduction in time spent licking formalin injected hind paw during inflammatory phase at 100 umol/kg, po pretreated for 1 hr followed by formalin challenge measured after 20 to 30 mins; format: functional, organism-based; summary of the method: as §3
# SH-SY5Y [8] = assay: Antioxidant activity in human SH-SY5Y cells assessed as reduction in H2O2-induced reactive oxygen species formation at 40 uM measured after 24 hrs by DCFH-DA probe based fluorescence assay relative to control; format: functional; set-up: scale not given: the % may be the effect or the level left
# SH-SY5Y [9] = assay: Antioxidant activity in human SH-SY5Y cells assessed as reduction in H2O2-induced reactive oxygen species formation measured after 24 hrs by DCFH-DA probe based fluorescence assay; format: functional, cell-based
# [10] = target: Acetylcholinesterase (Electrophorus electricus) (UniProt O42275); assay: Inhibition of Electrophorus electricus AChE at 30 uM using acetylthiocholine iodide as substrate pretreated for 10 mins followed by substrate addition measured at 12 secs interval for 5 mins by Ellman's method relative to control
# Summary of the method: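 Enzyme (0.5 U/mL) with DTNB (10 mM) in 0.1 M sodium phosphate pH 7.4; compound at 30 μM preincubated 10 min, then acetylthiocholine or butyrylthiocholine iodide added ([…]); A412 read every 12 s for 5 min. Velocity as percent of vehicle control; means and pooled SD from 2-4 experiments in triplicate. DMSO ≤0.2% final.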
# [11] = Metal chelating activity assessed as absorption maximum for compound-Cu2+ complex formation at 75 uM after 30 mins by UV-Vis spectrophotometric method (reference value: 237.2 nanometer); format: functional
# Summary of the method: (§4)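 UV-Vis spectra in ethanol of compound at 75 µM alone or after 30 min incubation with CuSO4, FeSO4, FeCl3 or ZnCl2 (150 µM). Absorption maxima recorded.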
# [12] = Metal chelating activity assessed as absorption maximum for compound-Zn2+ complex formation at 75 uM after 30 mins by UV-Vis spectrophotometric method; format: functional; summary of the method: as §4
# SH-SY5Y [13] = assay: Antioxidant activity in human SH-SY5Y cells assessed as increase in GSH level at 20 uM after 24 hrs by MCB probe based assay relative to control; format: functional
# Summary of the method: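 SH-SY5Y cells (DMEM, 10% FBS, 37 °C, 5% CO2) seeded at 2 x 10^4 cells/well and grown 24 h. Treated with 20 µM compound for 3-24 h. Then 50 µM monochlorobimane in PBS for 30 min at 37 °C. GSH fluorescence read at ex 360/em 465 nm, as % of control cells. Mean ± SD of three independent experiments.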
# [14] = target: Cholinesterase (Equus caballus) (UniProt P81908); assay: Inhibition of equine serum BuChE at 30 uM using butyrylthiocholine iodide as substrate pretreated for 10 mins followed by substrate addition measured at 12 secs interval for 5 mins by Ellman's method relative to control
# [15] = Metal chelating activity assessed as compound-Fe3+ complex formation at 75 uM after 30 mins by UV-Vis spectrophotometric method; format: functional; summary of the method: as §4
# [16] = Cytotoxicity against human SH-SY5Y cells assessed as reduction in cell viability at 40 uM after 24 hrs by MTT assay relative to control; format: cell-based; details: read-out: INH
# Summary of the method: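 SH-SY5Y cells seeded at 2 x 10^4 cells/well, grown 24 h, then exposed to compound 1.25–40 µM for 24 h at 37 °C. MTT (5 mg/mL in PBS) added for 2 h and formazan dissolved in isopropanol. Read at 570 nm, reference 690 nm. Viability loss reported as percent at the top concentration, 40 µM.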
# [17] = Metal chelating activity assessed as absorption maximum for compound-Fe2+ complex formation at 75 uM after 30 mins by UV-Vis spectrophotometric method (reference value: 237.2 nanometer); format: functional; summary of the method: as §4
# SH-SY5Y [18] = assay: Pro-oxidant activity in human SH-SY5Y cells assessed as increase in H2O2-induced reactive oxygen species formation at 20 to 40 uM pretreated for 24 hrs followed by H2O2 addition by DCFH-DA probe based fluorescence assay; format: ADME, cell-based
# Mus musculus [19] = assay: Anti-inflammatory activity in Swiss mouse model of LPS-induced peritonitis assessed as inhibition of leukocyte migration at 100 umol/kg, po pretreated for 30 mins followed by LPS challenge measured after 4 hrs by Neubauer chamber method; format: functional, organism-based
# Summary of the method: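 Adult male Swiss mice (22-28 g), n=8 per group, dosed orally with 100 µmol/kg or vehicle (saline + DMSO 2%). 30 min later E. coli 026:B6 LPS, 100 µg/kg i.p. in sterile saline. Killed at 4 h by halothane overdose. Peritoneum lavaged with 10 ml PBS containing 0.5% sodium citrate. Total leukocytes counted in a Neubauer chamber, expressed as cells per cavity, mean ± SEM.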
# SH-SY5Y [20] = assay: Antioxidant activity in human SH-SY5Y cells assessed as reduction in H2O2-induced reactive oxygen species formation at 10 uM measured after 24 hrs by DCFH-DA probe based fluorescence assay; format: functional, cell-based
# Mus musculus [21] = assay: Antinociceptive activity in carrageenan-induced Swiss mouse model of mechanical hyperalgesia at 100 umol/kg, po pretreated for 1 hr followed by carrageenan challenge measured at 3 hrs to 7 hrs post dose by Von Frey filament assay; format: functional, organism-based; summary of the method: as §2
# Mus musculus [22] = assay: Neurotoxicity in Swiss mouse assessed as induction of motor impairment at 100 umol/kg, po measured after 1 hr by open filed test; format: toxicity, organism-based; details: in vivo
# Summary of the method: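 Male Swiss mice (n=8) given vehicle or compound orally 1 h before open-field test. Crossings of the central four and peripheral 12 squares counted separately.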
# Cholinesterase = Cholinesterase (Equus caballus, UniProt P81908); assay: Inhibition of equine serum BuChE using butyrylthiocholine iodide as substrate pretreated for 10 mins followed by substrate addition measured at 12 secs interval for 5 mins by Ellman's method
# Summary of the method: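 Ellman assay in 0.1 M sodium phosphate pH 7.4, enzyme 0.5 U/mL, DTNB 10 mM; concentration series preincubated 10 min before butyrylthiocholine iodide ([…]); A412 over 5 min at 12 s intervals. IC50 from fitted concentration-response curves, geometric mean of independent experiments, each in triplicate; DMSO ≤0.2% final.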
# [23] = Homo sapiens, SH-SY5Y, 24 h, read-out: IC50
# Chain of Acetylcholinesterase (O42275 whole entry): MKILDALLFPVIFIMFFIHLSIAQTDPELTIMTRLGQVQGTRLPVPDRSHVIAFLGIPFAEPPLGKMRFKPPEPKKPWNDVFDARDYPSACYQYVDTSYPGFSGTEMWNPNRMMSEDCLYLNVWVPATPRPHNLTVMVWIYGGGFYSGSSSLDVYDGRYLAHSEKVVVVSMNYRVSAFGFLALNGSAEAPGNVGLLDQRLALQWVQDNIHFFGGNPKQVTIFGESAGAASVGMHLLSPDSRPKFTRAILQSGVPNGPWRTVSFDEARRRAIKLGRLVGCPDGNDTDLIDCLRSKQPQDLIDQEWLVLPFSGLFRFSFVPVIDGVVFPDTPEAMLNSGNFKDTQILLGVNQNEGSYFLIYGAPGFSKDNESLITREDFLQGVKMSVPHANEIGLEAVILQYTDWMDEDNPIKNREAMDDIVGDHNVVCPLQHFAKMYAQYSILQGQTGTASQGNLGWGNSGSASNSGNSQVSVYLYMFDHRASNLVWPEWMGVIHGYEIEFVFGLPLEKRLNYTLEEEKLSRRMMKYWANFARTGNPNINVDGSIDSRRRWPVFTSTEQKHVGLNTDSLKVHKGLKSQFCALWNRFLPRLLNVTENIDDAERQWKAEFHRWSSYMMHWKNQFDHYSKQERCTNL
# Chain of Cholinesterase (Equus caballus) (P81908 whole entry): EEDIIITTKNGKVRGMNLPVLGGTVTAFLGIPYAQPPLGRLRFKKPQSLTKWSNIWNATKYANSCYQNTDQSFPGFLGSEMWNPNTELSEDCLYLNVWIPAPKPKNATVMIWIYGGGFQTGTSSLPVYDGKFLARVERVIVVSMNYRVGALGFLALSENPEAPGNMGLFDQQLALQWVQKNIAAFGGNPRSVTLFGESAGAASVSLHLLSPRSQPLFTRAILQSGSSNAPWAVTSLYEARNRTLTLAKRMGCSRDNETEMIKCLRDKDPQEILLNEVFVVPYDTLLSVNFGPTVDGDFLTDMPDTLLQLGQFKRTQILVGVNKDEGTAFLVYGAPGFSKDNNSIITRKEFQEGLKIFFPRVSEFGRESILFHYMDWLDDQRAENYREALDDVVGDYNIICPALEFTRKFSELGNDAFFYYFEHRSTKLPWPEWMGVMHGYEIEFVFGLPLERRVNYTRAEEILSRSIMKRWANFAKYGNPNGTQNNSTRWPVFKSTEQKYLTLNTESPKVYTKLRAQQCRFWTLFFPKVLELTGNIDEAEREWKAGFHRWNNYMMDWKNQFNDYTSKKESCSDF
# Chain of Cholinesterase (P81908 whole entry): as above
# Chain of Acetylcholinesterase (Electrophorus electricus) (O42275 24-633 limits assumed): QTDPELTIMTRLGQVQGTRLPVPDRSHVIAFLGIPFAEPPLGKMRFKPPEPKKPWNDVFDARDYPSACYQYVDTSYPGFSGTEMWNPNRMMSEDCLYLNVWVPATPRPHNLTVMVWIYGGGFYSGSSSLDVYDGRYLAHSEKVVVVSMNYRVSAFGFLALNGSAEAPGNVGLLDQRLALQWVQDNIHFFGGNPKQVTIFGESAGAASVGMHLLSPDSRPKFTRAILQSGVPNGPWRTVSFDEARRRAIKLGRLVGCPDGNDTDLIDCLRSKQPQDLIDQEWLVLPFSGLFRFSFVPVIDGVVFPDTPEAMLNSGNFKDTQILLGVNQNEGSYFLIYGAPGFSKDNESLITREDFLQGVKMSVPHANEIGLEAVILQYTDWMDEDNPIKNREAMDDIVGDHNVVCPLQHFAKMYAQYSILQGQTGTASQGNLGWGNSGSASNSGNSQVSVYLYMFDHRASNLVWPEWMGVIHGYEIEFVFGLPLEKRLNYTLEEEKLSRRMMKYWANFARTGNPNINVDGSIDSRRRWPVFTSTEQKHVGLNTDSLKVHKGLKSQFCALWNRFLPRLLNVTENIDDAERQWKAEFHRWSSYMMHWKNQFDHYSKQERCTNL
smiles,measurement,setting,value
COc1ccc(/C=C/C(=O)OCC2CCN(Cc3ccc(N4CCOCC4)cc3)CC2)cc1O,EC50,[1],> 100 µM
same,IC50,Acetylcholinesterase,> 30 µM
COc1cc(/C=C/C(=O)OCC2CCN(Cc3ccc(N4CCOCC4)cc3)CC2)ccc1O,EC50,[1],73.8 µM
same,IC50,Acetylcholinesterase,> 30 µM
COc1ccc2c(c1)c(CC(=O)O)c(C)n2C(=O)c1ccc(Cl)cc1 [INDOMETHACIN],inhibition in vivo at 100 µmol/kg,Mus musculus [2],42%
same,Activity,Mus musculus [3],Active
same,inhibition in vivo at 100 µmol/kg,Mus musculus [4],50%
same,Activity,Mus musculus [5],Active
same,Activity,Mus musculus [6],Active
same,Activity,Mus musculus [7],Active
Cc1c(C)c2c(c(C)c1O)CCC(C)(C(=O)O)O2 (configuration not stated) [TROLOX],EC50,[1],4.86 µM
COc1ccc(/C=C/C(=O)OCC2CCN(Cc3ccc([N+](=O)[O-])cc3)CC2)cc1O,EC50,[1],> 100 µM
same,IC50,Acetylcholinesterase,> 30 µM
COc1cc2c(cc1OC)C(=O)C(CC1CCN(Cc3ccccc3)CC1)C2 (configuration not stated) [DONEPEZIL],Activity,SH-SY5Y [8],<50%
same,IC50,SH-SY5Y [9]; sh-sy5y,Not Active
COc1cc(/C=C/C(=O)O)ccc1O [FERULATE],EC50,[1],35.5 µM
same,IC50,SH-SY5Y [9]; [23],11.8 µM
COc1ccc(CN2CCC(COC(=O)/C=C/c3ccc(O)c(OC)c3)CC2)cc1,EC50,[1],78.1 µM
same,IC50,Acetylcholinesterase,> 30 µM
COc1cc(/C=C/C(=O)OCC2CCN(Cc3ccc(Cl)cc3)CC2)ccc1O,EC50,[1],20.5 µM
same,IC50,Acetylcholinesterase,> 30 µM
COc1ccc(/C=C/C(=O)OCC2CCN(Cc3ccccc3)CC2)cc1O,EC50,[1],> 100 µM
same,IC50,Acetylcholinesterase,> 30 µM
COc1ccc(/C=C/C(=O)OCC2CCN(Cc3ccc(Br)cc3)CC2)cc1O,EC50,[1],> 100 µM
same,IC50,Acetylcholinesterase,> 30 µM
COc1ccc(/C=C/C(=O)OCC2CCN(Cc3ccc(Cl)cc3)CC2)cc1O,EC50,[1],12.5 µM
same,IC50,Acetylcholinesterase,> 30 µM
COc1cc(/C=C/C(=O)OCC2CCN(Cc3ccc([N+](=O)[O-])cc3)CC2)ccc1O,EC50,[1],46.7 µM
same,inhibition,[10],50%
same,Activity,[11],Active
same,IC50,Acetylcholinesterase,16.7 µM
same,Activity,[12],inactive
same,fold change (FC),SH-SY5Y [13],1.2
same,inhibition,[14],4.3%
same,Activity,[15],inactive
same,"cytotoxicity at 24 h, 40 µM",[16],9%
same,Activity,SH-SY5Y [9],Dose-dependent effect
same,IC50,SH-SY5Y [9]; [23],25.9 µM
same,Activity,[17],Active
COc1cc(/C=C/C(=O)OCC2CCN(Cc3ccc4c(c3)OCO4)CC2)ccc1O,EC50,[1],> 100 µM
same,IC50,Acetylcholinesterase,> 30 µM
COc1cc(/C=C/C(=O)OCC2CCN(Cc3ccc(Br)cc3)CC2)ccc1O,Activity,SH-SY5Y [18],Toxic
same,inhibition,Mus musculus [19],Active
same,EC50,[1],45.4 µM
same,inhibition in vivo at 100 µmol/kg,Mus musculus [2],60%
same,Activity,Mus musculus [3],Active
same,inhibition in vivo at 100 µmol/kg,Mus musculus [4],30%
same,Activity,[11],Active
same,IC50,Acetylcholinesterase,> 30 µM
same,Activity,[12],inactive
same,Activity,SH-SY5Y [20],Active
same,Activity,Mus musculus [5],Active
same,Activity,Mus musculus [21],Active
same,Activity,SH-SY5Y [13],inactive
same,Activity,Mus musculus [7],Active
same,Activity,Mus musculus [22],Non-Toxic
same,Activity,[15],inactive
same,"cytotoxicity at 24 h, 40 µM",[16],28%
same,Activity,SH-SY5Y [8],<50%
same,Activity,[17],Active
COc1ccc(/C=C/C(=O)OCC2CCN(Cc3ccc4c(c3)OCO4)CC2)cc1O,EC50,[1],> 100 µM
same,IC50,Acetylcholinesterase,> 30 µM
same,IC50,SH-SY5Y [9]; sh-sy5y,Not Active
COc1ccc(CN2CCC(COC(=O)/C=C/c3ccc(OC)c(O)c3)CC2)cc1,EC50,[1],> 100 µM
same,IC50,Acetylcholinesterase,> 30 µM
COc1ccc(/C=C/C(=O)O)cc1O [ISOFERULIC ACID],EC50,[1],> 100 µM
COc1cc(/C=C/C(=O)CC(=O)/C=C/c2ccc(O)c(OC)c2)ccc1O [CURCUMIN],IC50,Cholinesterase,> 300 µM
